# Assay results taken from ChEMBL document CHEMBL3797083, “A New Series of Orally Bioavailable Chemokine Receptor 9 (CCR9) Antagonists; Possible Agents for the Treatment of Inflammatory Bowel Disease” (J Med Chem, 2016).
# pKi: −log10 of the molar value. Active and inactive are the calls of the source. The calls are words filed in the database; no cut-off is given here.
# Legend:
# [1] = target: T1, C-C chemokine receptor type 9 (Homo sapiens, UniProt P51686); experiment: Antagonist activity at CCR9 receptor in human MOLT4 cells assessed as inhibition of CCL25-induced increase in intracellular calcium level preincubated for 1 hr followed CCL25 addition by FLIPR assay; assay type: functional, cell-based, MOLT-4
# T1 sequence (P51686 whole entry): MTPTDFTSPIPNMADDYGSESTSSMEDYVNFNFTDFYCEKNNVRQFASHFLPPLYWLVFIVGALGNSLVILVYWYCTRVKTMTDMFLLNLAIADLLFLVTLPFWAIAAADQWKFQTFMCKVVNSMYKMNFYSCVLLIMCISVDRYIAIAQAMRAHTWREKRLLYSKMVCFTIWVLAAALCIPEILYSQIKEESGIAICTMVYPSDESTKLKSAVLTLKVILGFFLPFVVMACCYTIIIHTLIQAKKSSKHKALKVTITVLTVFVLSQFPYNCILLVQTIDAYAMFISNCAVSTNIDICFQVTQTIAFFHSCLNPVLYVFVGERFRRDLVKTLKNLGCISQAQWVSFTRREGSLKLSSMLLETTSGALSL
# [2] = Solubility of compound at pH 7.4 buffer; assay type: physicochemical
# Method in brief: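 Solubility was measured at pH 7.4. Each value is the mean of three replicates.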
# Liver microsome = experiment: Metabolic stability of compound in human liver microsomes assessed as remaining compound at 37 deg C; assay type: ADME
# Method in brief: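 Test compound incubated with human liver microsomes at 37 °C. Loss of parent compound was followed over a 30 min period, and the percentage remaining is reported as the mean of 3 replicates.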
# [3] = Metabolic stability of compound in mouse liver microsomes assessed as remaining compound at 37 deg C; assay type: ADME
# [4] = Elimination half life in mouse at 1 mg/kg, iv; assay type: ADME, organism-based; conditions: in vivo, read-out: beta t1/2 (converted)
# [5] = Clearance in mouse at 1 mg/kg, iv; assay type: ADME, organism-based; conditions: in vivo
# [6] = AUC in mouse at 10 mg/kg, po; assay type: ADME, organism-based; conditions: in vivo
# [7] = Absolute bioavailability in mouse at 1 mg/kg, iv 10 mg/kg, po; assay type: ADME, organism-based; conditions: in vivo
# Mus musculus [8] = experiment: Anticolitis activity in DSS-induced acute colitis C57BL/6 mouse model assessed as reduction in disease activity index at 30 mg/kg, sc bid for 10 days; assay type: functional; conditions: C57BL/6, sc, 240 h
# Mus musculus [9] = experiment: Anticolitis activity in DSS-induced acute colitis C57BL/6 mouse model assessed as reduction in disease activity index at 10 mg/kg, po bid for 10 days; assay type: functional; conditions: C57BL/6, po, 240 h
# Mus musculus [10] = experiment: Anticolitis activity in DSS-induced acute colitis C57BL/6 mouse model assessed as reduction in disease activity index at 30 mg/kg, po bid for 10 days; assay type: functional; conditions: C57BL/6, po, 240 h
# Mus musculus [11] = experiment: Anticolitis activity in DSS-induced acute colitis C57BL/6 mouse model assessed as reduction in disease activity index at 100 mg/kg, po bid for 10 days; assay type: functional; conditions: C57BL/6, po, 240 h
# Mus musculus [12] = experiment: Anticolitis activity in DSS-induced chronic colitis C57BL/6 mouse model assessed as reduction in disease activity index at 30 mg/kg, po bid for 30 days; assay type: functional, organism-based
# Mus musculus [13] = experiment: Anticolitis activity in DSS-induced acute colitis C57BL/6 mouse model assessed as reduction in disease activity index at 3 mg/kg, po bid for 10 days; assay type: functional; conditions: C57BL/6, po, 240 h
# Mus musculus [14] = experiment: Anticolitis activity in DSS-induced acute colitis C57BL/6 mouse model assessed as reduction in disease activity index at 50 mg/kg, sc bid for 10 days; assay type: functional; set-up: scale not given: the % may be the effect or the level left
SMILES,pKi [1],solubility [2] [µM],Stability (Liver microsome) [%],Stability [3] [%],half-life [4] [h],clearance [5] [mL/min/kg],AUC [6] [ng·h/mL],bioavailability [7] [%],inhibition in vivo at 30 mg/kg (Mus musculus [8]) [%],inhibition in vivo at 10 mg/kg (Mus musculus [9]) [%],inhibition in vivo at 30 mg/kg (Mus musculus [10]) [%],inhibition in vivo at 100 mg/kg (Mus musculus [11]) [%],Activity (Mus musculus [12]),inhibition in vivo at 3 mg/kg (Mus musculus [13]) [%],Activity (Mus musculus [14]) [%]
CC(C)(C)c1ccc(S(=O)(=O)Nc2cccc3c2C(=O)N(Cc2cccnc2)C3=O)cc1,6.21,,,,,,,,,,,,,,
CC(C)(C)c1ccc(S(=O)(=O)Nc2ccc(Cl)c3c2C(=O)N(Cc2ccc[n+]([O-])c2)C3=O)cc1,,126,15,8,0.62,3.92,13900,33,24,21,31,58,Active,,
COc1ccncc1N1C(=O)c2c(Cl)ccc(NS(=O)(=O)c3ccc(C(C)(C)C)cc3)c2C1=O,,10,81,60,1.03,6.86,35600,100,,,,,,,
CC(C)(C)c1ccc(S(=O)(=O)Nc2ccc(Cl)c3c2C(=O)N(c2ccc(F)nc2)C3=O)cc1,7.72,,,,,,,,,,,,,,
Cc1c(N2C(=O)c3c(Cl)ccc(NS(=O)(=O)c4ccc(C(C)(C)C)cc4)c3C2=O)ccc[n+]1[O-],,114,71,76,1.28,4.69,16200,48,,27,51,86,Active,41,
Cc1cccc(N2C(=O)c3c(Cl)ccc(NS(=O)(=O)c4ccc(C(C)(C)C)cc4)c3C2=O)n1,,27,61,42,1.32,2.34,67900,95,,,,,,,
CC(C)(C)c1ccc(S(=O)(=O)Nc2ccc(Cl)cc2C(=O)c2cc[n+]([O-])cc2)cc1 [VERCIRNON],,6,73,9,0.16,103,340,22,,,,,,,17
COc1ncccc1N1C(=O)c2c(Cl)ccc(NS(=O)(=O)c3ccc(C(C)(C)C)cc3)c2C1=O,8.52,26,67,64,5.37,1.73,24000,25,,,,,,,
CC(C)(C)c1ccc(S(=O)(=O)Nc2ccc(Cl)c3c2C(=O)N(Cc2cccc[n+]2[O-])C3=O)cc1,,69,81,79,1.05,2.57,36000,56,,32,33,51,Active,,
Cc1ncccc1N1C(=O)c2c(Cl)ccc(NS(=O)(=O)c3ccc(C(C)(C)C)cc3)c2C1=O,,81,89,62,3.26,2.6,46800,73,,,,,,,
